# Results taken from ChEMBL document CHEMBL3414496, “Synthesis and biological evaluation of novel 2-heteroarylimino-1,3-thiazolidin-4-ones as potential anti-tumor agents” (Eur J Med Chem, 2015).
# Active and inactive are the calls of the source. The rule behind the calls is not given here.
# Key:
# [1] = system: HT-29; assay: Induction of redox status changes in human HT-29 cells assessed as ROS content in presence of 1 mM ascorbic acid by DCF-DA staining based fluorescence assay (reference value: 64.7 +/- 2.6%)
# [2] = system: HT-29; assay: Induction of HO1 expression in human HT-29 cells at 6.4 uM after 6 hrs by Western blotting method; type: functional
# Outline: (§1)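 HT29 whole-cell lysates in Hepes/KOH pH 7.5 with EDTA, KCl, NP40, DTT, protease inhibitors; 50 µg protein on 10–15% SDS-PAGE, nitrocellulose, overnight 4°C primary antibody (GCL 1:500, HO-1 1:1000), HRP secondary, chemiluminescence. Bands normalized to GAPDH (1:10 000), DMSO ratio set at 1.00; representative of three independent experiments.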
# [3] = system: HT-29; assay: Induction of HO1 expression in human HT-29 cells at 6.4 uM after 2 hrs by Western blotting method; type: functional
# Outline: as §1
# [4] = system: HT-29; assay: Induction of NQO1 expression in human HT-29 cells at 6.4 uM after 4 hrs by Western blotting method; type: functional
# Outline: (§2)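 Whole-cell lysates from treated HT29 cells in pH 7.5 Hepes/KOH buffer with EDTA, KCl, Igepal, DTT and protease inhibitors. 50 µg protein run on 10-15% SDS-PAGE and transferred to nitrocellulose. Probed overnight at 4°C with anti-HO-1 (1:1 000), anti-NQO1 (1:1 000) or anti-GCL (1:500), then HRP secondary for 45 min and chemiluminescence. Bands normalized to GAPDH (1:10 000), with the DMSO ratio set to 1.00. Representative of three experiments.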
# [5] = system: HT-29; assay: Induction of NQO1 expression in human HT-29 cells at 6.4 uM after 24 hrs by Western blotting method; type: functional
# Outline: as §2
# [6] = system: HT-29; assay: Induction of GCL expression in human HT-29 cells at 6.4 uM after 24 hrs by Western blotting method; type: functional
# Outline: as §1
# [7] = system: HT-29; assay: Induction of HO1 expression in human HT-29 cells at 6.4 uM after 4 hrs by Western blotting method; type: functional
# Outline: as §1
# [8] = system: HT-29; assay: Induction of NQO1 expression in human HT-29 cells at 6.4 uM after 6 hrs by Western blotting method; type: functional
# Outline: as §2
# [9] = system: HT-29; assay: Induction of NQO1 expression in human HT-29 cells at 6.4 uM after 2 hrs by Western blotting method; type: functional
# Outline: as §2
# [10] = system: HT-29; assay: Induction of HO1 expression in human HT-29 cells at 6.4 uM after 24 hrs by Western blotting method; type: functional
# Outline: as §1
# [11] = system: HT-29; assay: Induction of HO1 expression in human HT-29 cells at 3.8 uM after 6 hrs by Western blotting method; type: functional
# Outline: as §1
# [12] = system: HT-29; assay: Induction of HO1 expression in human HT-29 cells at 3.8 uM after 24 hrs by Western blotting method; type: functional
# Outline: as §1
# [13] = system: HT-29; assay: Induction of HO1 expression in human HT-29 cells at 3.8 uM after 4 hrs by Western blotting method; type: functional
# Outline: as §1
# [14] = system: HT-29; assay: Induction of GCL expression in human HT-29 cells at 3.8 uM after 2 hrs by Western blotting method; type: functional
# Outline: as §1
# [15] = system: HT-29; assay: Induction of GCL expression in human HT-29 cells at 3.8 uM after 24 hrs by Western blotting method; type: functional
# Outline: as §1
# [16] = system: HT-29; assay: Induction of NQO1 expression in human HT-29 cells at 3.8 uM after 24 hrs by Western blotting method; type: functional
# Outline: as §2
# [17] = system: HT-29; assay: Induction of NQO1 expression in human HT-29 cells at 3.8 uM after 4 hrs by Western blotting method; type: functional
# Outline: as §2
# [18] = system: HT-29; assay: Induction of GCL expression in human HT-29 cells at 3.8 uM after 4 hrs by Western blotting method; type: functional
# Outline: as §1
# [19] = system: HT-29; assay: Induction of GCL expression in human HT-29 cells at 3.8 uM after 6 hrs by Western blotting method; type: functional
# Outline: as §1
# [20] = system: HT-29; assay: Induction of NQO1 expression in human HT-29 cells at 3.8 uM after 6 hrs by Western blotting method; type: functional
# Outline: as §2
# [21] = system: HT-29; assay: Induction of GCL expression in human HT-29 cells at 1.5 uM after 4 hrs by Western blotting method; type: functional
# Outline: as §1
# [22] = system: HT-29; assay: Induction of HO1 expression in human HT-29 cells at 1.5 uM after 6 hrs by Western blotting method; type: functional
# Outline: as §1
# [23] = system: HT-29; assay: Induction of NQO1 expression in human HT-29 cells at 1.5 uM after 24 hrs by Western blotting method; type: functional
# Outline: as §2
# [24] = system: HT-29; assay: Induction of NQO1 expression in human HT-29 cells at 1.5 uM after 6 hrs by Western blotting method; type: functional
# Outline: as §2
# [25] = system: HT-29; assay: Induction of HO1 expression in human HT-29 cells at 1.5 uM after 2 hrs by Western blotting method; type: functional
# Outline: as §1
# [26] = system: HT-29; assay: Induction of NQO1 expression in human HT-29 cells at 1.5 uM after 4 hrs by Western blotting method; type: functional
# Outline: as §2
# [27] = system: HT-29; assay: Induction of NQO1 expression in human HT-29 cells at 1.5 uM after 2 hrs by Western blotting method; type: functional
# Outline: as §2
# [28] = system: HT-29; assay: Induction of GCL expression in human HT-29 cells at 1.5 uM after 6 hrs by Western blotting method; type: functional
# Outline: as §1
# [29] = system: HT-29; assay: Induction of GCL expression in human HT-29 cells at 1.5 uM after 24 hrs by Western blotting method; type: functional
# Outline: as §1
# [30] = system: HT-29; assay: Induction of HO1 expression in human HT-29 cells at 1.5 uM after 4 hrs by Western blotting method; type: functional
# Outline: as §1
# [31] = system: HT-29; assay: Induction of ROS generation in human HT-29 cells at 2.5 uM after 2 to 6 hrs by DCF-DA staining based fluorescence assay; type: functional, cell-based
# Outline: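 HT29 cells treated two days after seeding, then loaded with 50 µM DCF-DA for 15 min at 37°C. Cells trypsinized, washed and resuspended in PBS, and 30 000 cells/sample read by flow cytometry (FL-1). Expressed as % of DMSO-treated cells; […] for 1 h served as positive control. Triplicates from three independent experiments.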
# [32] = system: HT-29; assay: Induction of HO1 expression in human HT-29 cells at 10 uM after 4 hrs by Western blotting method; type: functional
# Outline: as §1
# [33] = system: HT-29; assay: Induction of NQO1 expression in human HT-29 cells at 10 uM after 4 hrs by Western blotting method; type: functional
# Outline: as §2
# [34] = system: HT-29; assay: Induction of NQO1 expression in human HT-29 cells at 10 uM after 2 hrs by Western blotting method; type: functional
# Outline: as §2
# [35] = system: HT-29; assay: Induction of HO1 expression in human HT-29 cells at 10 uM after 24 hrs by Western blotting method; type: functional
# Outline: as §1
# [36] = system: HT-29; assay: Induction of GCL expression in human HT-29 cells at 10 uM after 2 hrs by Western blotting method; type: functional
# Outline: as §1
# [37] = system: HT-29; assay: Induction of GCL expression in human HT-29 cells at 10 uM after 6 hrs by Western blotting method; type: functional
# Outline: as §1
# [38] = system: HT-29; assay: Induction of NQO1 expression in human HT-29 cells at 10 uM after 24 hrs by Western blotting method; type: functional
# Outline: as §2
# [39] = system: HT-29; assay: Induction of NQO1 expression in human HT-29 cells at 10 uM after 6 hrs by Western blotting method; type: functional
# Outline: as §2
# [40] = system: HT-29; assay: Induction of GCL expression in human HT-29 cells at 10 uM after 24 hrs by Western blotting method; type: functional
# Outline: as §1
compound,measurement,setting,value
CN(C)c1ccc(/C=C2\S/C(=N\c3nc(-c4ccc(Cl)cc4)cs3)NC2=O)cc1,Activity,[1],158.8%
Cc1ccc(/C=C2\S/C(=N\c3csc(-c4ccc(Cl)cc4)c3)NC2=O)cc1,fold change (FC),[2],1
same,fold change (FC),[3],1
same,fold change (FC),[4],2.59
same,fold change (FC),[5],1.6
same,fold change (FC),[6],0.97
same,fold change (FC),[7],1
same,fold change (FC),[8],1.86
same,fold change (FC),[9],2.23
same,fold change (FC),[10],1
COc1ccc(/C=C2\S/C(=N\c3csc(-c4ccc(Cl)cc4)c3)NC2=O)cc1,fold change (FC),[11],1
same,fold change (FC),[12],1
same,fold change (FC),[13],1
same,fold change (FC),[14],1.22
same,fold change (FC),[15],1.55
same,fold change (FC),[16],0.88
same,fold change (FC),[17],0.87
same,fold change (FC),[18],1.49
same,fold change (FC),[19],1.69
same,fold change (FC),[20],0.9
CN(C)c1ccc(/C=C2\S/C(=N\c3csc(-c4ccc(Cl)cc4)c3)NC2=O)cc1,fold change (FC),[21],0.96
same,fold change (FC),[22],1
same,fold change (FC),[23],1.07
same,fold change (FC),[24],1.26
same,fold change (FC),[25],1
same,fold change (FC),[26],1.06
same,fold change (FC),[27],1.15
same,fold change (FC),[28],0.99
same,fold change (FC),[29],1.52
same,fold change (FC),[30],1
COc1ccc(/C=C2\S/C(=N\c3nc(-c4ccc(Cl)cc4)cs3)NC2=O)cc1,Activity,[31],inactive
COc1ccc(/C=C2\S/C(=N\c3csc(-c4ccc(Cl)cc4)c3)NC2=O)cc1OC,fold change (FC),[32],1
same,fold change (FC),[33],1.26
same,fold change (FC),[34],1.04
same,fold change (FC),[35],1
same,fold change (FC),[36],0.96
same,fold change (FC),[37],1.16
same,fold change (FC),[38],0.9
same,fold change (FC),[39],1.23
same,fold change (FC),[40],1.11
